# What was measured:
# Rattus norvegicus [1] = species: Rattus norvegicus; test: […]; format: ADME, organism-based, Urine; parameters: dose 10 mg/kg, route oral; settings: in vivo, po, 10 mg/kg
# Procedure, shortened: (§1)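 Male Sprague-Dawley rats, about 160 g, fasted 24 h and water withheld 1 1/2 h beforehand; food and water withheld during the test. Dosing by gavage with 25 mL/kg 0.9% saline containing 0.5% (carboxymethyl)cellulose, agent dissolved or suspended. Three cages of two rats each per dose, held in metabolism cages. Urine collected over 5 h. Volume given in mL, Na+ in mequiv. Significance versus control at P < 0.05.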
# Rattus norvegicus [2] = species: Rattus norvegicus; test: […]; format: ADME, organism-based, Urine; parameters: dose 100 mg/kg, route oral; settings: in vivo, po, 100 mg/kg; procedure, shortened: as §1
# Rattus norvegicus [3] = species: Rattus norvegicus; test: […]; format: ADME, organism-based, Urine; parameters: dose 3 mg/kg, route oral; settings: in vivo, po, 3 mg/kg; procedure, shortened: as §1
# Rattus norvegicus [4] = species: Rattus norvegicus; test: […]; format: ADME, organism-based, Urine; parameters: dose 0.3 mg/kg, route oral; settings: in vivo, po, 0.3 mg/kg
# Procedure, shortened: (§2)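 Dose-response test in male Sprague-Dawley rats of about 160 g, fasted 24 h, with water withheld 1½ h before and during the test. Each rat got a single gavage of 25 mL/kg 0.9% saline with 0.5% carboxymethylcellulose carrying the agent (0.3–100 mg/kg range). Rats were housed two per metabolism cage, and urine was collected for 5 h. Mean urine volume (mL) was compared with controls (P < 0.05).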
# Rattus norvegicus [5] = species: Rattus norvegicus; test: […]; format: ADME, organism-based, Urine; parameters: dose 1 mg/kg, route oral; settings: in vivo, po, 1 mg/kg; procedure, shortened: as §2
# Rattus norvegicus [6] = test: Mean excretion of potassium in conscious rats at a dose of 10 mg/kg given orally; format: ADME, organism-based; parameters: dose 10 mg/kg, route oral; settings: in vivo, po
# Procedure, shortened: (§3)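 Secondary dose-response in male Sprague-Dawley rats (~160 g), fasted and hydrated as in the primary screen. Oral gavage at 0.3-100 mg/kg in 25 mL/kg saline/0.5% CMC, three cages of two rats per dose. Urine collected 5 h; Na, K, Cl, HCO3 measured. Values are mean excretion (mequiv), compared with controls at P < 0.05.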
# Rattus norvegicus [7] = test: Mean excretion of potassium in conscious rats at a dose of 100 mg/kg given orally; format: ADME, organism-based; parameters: dose 100 mg/kg, route oral; settings: in vivo, po; procedure, shortened: as §3
# Rattus norvegicus [8] = test: Mean excretion of potassium in conscious rats at a dose of 3.0 mg/kg given orally; format: ADME, organism-based; parameters: dose 3 mg/kg, route oral; settings: in vivo, po; procedure, shortened: as §3
# Rattus norvegicus [9] = test: Mean excretion of potassium in conscious rats at a dose of 30 mg/kg given orally; format: ADME, organism-based; parameters: dose 30 mg/kg, route oral; settings: in vivo, po; procedure, shortened: as §3
# Rattus norvegicus [10] = test: Mean excretion of sodium in conscious rats at a dose of 0.3 mg/kg given orally; format: ADME, organism-based; parameters: dose 0.3 mg/kg, route oral; settings: in vivo, po; procedure, shortened: as §1
# Rattus norvegicus [11] = test: Mean excretion of […] in conscious rats at a dose of 1.0 mg/kg given orally; format: ADME, organism-based; parameters: dose 1 mg/kg, route oral; settings: in vivo, po; procedure, shortened: as §1
# Rattus norvegicus [12] = test: Mean excretion of sodium in conscious rats at a dose of 10 mg/kg given orally; format: ADME, organism-based; parameters: dose 10 mg/kg, route oral; settings: in vivo, po; procedure, shortened: as §1
# Rattus norvegicus [13] = test: Mean excretion of sodium in conscious rats at a dose of 100 mg/kg given orally; format: ADME, organism-based; parameters: dose 100 mg/kg, route oral; settings: in vivo, po; procedure, shortened: as §1
# Rattus norvegicus [14] = test: Mean excretion of sodium in conscious rats at a dose of 3.0 mg/kg given orally; format: ADME, organism-based; parameters: dose 3 mg/kg, route oral; settings: in vivo, po; procedure, shortened: as §1
# Rattus norvegicus [15] = test: Mean excretion of sodium in conscious rats at a dose of 30 mg/kg given orally; format: ADME, organism-based; parameters: dose 30 mg/kg, route oral; settings: in vivo, po; procedure, shortened: as §1
# Rattus norvegicus [16] = test: Mean excretion of chloride in conscious rats at a dose of 1.0 mg/kg given orally; format: ADME, organism-based; parameters: dose 1 mg/kg, route oral; settings: in vivo, po; procedure, shortened: as §3
# Rattus norvegicus [17] = test: Mean excretion of chloride in conscious rats at a dose of 10 mg/kg given orally; format: ADME, organism-based; parameters: dose 10 mg/kg, route oral; settings: in vivo, po; procedure, shortened: as §3
# Rattus norvegicus [18] = test: Mean excretion of chloride in conscious rats at a dose of 100 mg/kg given orally; format: ADME, organism-based; parameters: dose 100 mg/kg, route oral; settings: in vivo, po; procedure, shortened: as §3
# Rattus norvegicus [19] = test: Mean excretion of chloride in conscious rats at a dose of 30 mg/kg given orally; format: ADME, organism-based; parameters: dose 30 mg/kg, route oral; settings: in vivo, po; procedure, shortened: as §3
# Rattus norvegicus [20] = test: Mean excretion of chloride in conscious rats at a dose of 3.0 mg/kg given orally; format: ADME, organism-based; parameters: dose 3 mg/kg, route oral; settings: in vivo, po; procedure, shortened: as §3
# Rattus norvegicus [21] = test: Mean excretion of Cl- in conscious rats at a dose of 0.3 mg/kg given orally; format: ADME, organism-based, Urine; parameters: dose 0.3 mg/kg, route oral; settings: in vivo, po; procedure, shortened: as §2
# Rattus norvegicus [22] = test: Mean excretion of potassium in conscious rats at a dose of 1.0 mg/kg given orally; format: ADME, organism-based; parameters: dose 1 mg/kg, route oral; settings: in vivo, po; procedure, shortened: as §3
# Rattus norvegicus [23] = test: Mean excretion of potassium in conscious rats at a dose of 0.3 mg/kg given orally; format: ADME, organism-based; parameters: dose 0.3 mg/kg, route oral; settings: in vivo, po; procedure, shortened: as §3
# [24] = Diuretic activity at 40 mg/kg (screening dose-68.7 umol/kg) in […] in a one stage experiment; T/C = urine vol of treated rats / urine vol of control rats; format: functional
# Procedure, shortened: (§4)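 40 mg/kg given by gavage in 25 mL/kg 0.9% saline with 0.5% (carboxymethyl)cellulose. Four rats per agent, two per metabolism cage; 20 controls; 5 h urine. T/C = treated/control urine volume. Stage-1 T/C of 1.66 or more leads to stage 2; product T/C1·T/C2 of 3.34 or more counts as active.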
# [25] = Diuretic activity at 40 mg/kg (screening dose-68.7 umol/kg) in […] in a two stage experiment; T/C1.2 = urine vol of treated rats / urine vol of control rats; format: functional; procedure, shortened: as §4
# Rattus norvegicus [26] = species: Rattus norvegicus; test: […]; format: ADME, organism-based, Urine; parameters: dose 30 mg/kg, route oral; settings: in vivo, po, 30 mg/kg; procedure, shortened: as §1
# [27] = Diuretic activity at 40 mg/kg (screening dose-73.8 umol/kg) in […] in a two stage experiment; T/C1.2 = urine vol of treated rats / urine vol of control rats; format: functional; procedure, shortened: as §4
# [28] = Diuretic activity at 40 mg/kg (screening dose-73.8 umol/kg) in […] in a one stage experiment; T/C = urine vol of treated rats / urine vol of control rats; format: functional; procedure, shortened: as §4
# [29] = Diuretic activity at 40 mg/kg (screening dose-90.1 umol/kg) in […] in a one stage experiment; T/C = urine vol of treated rats / urine vol of control rats; format: functional; procedure, shortened: as §4
Structure (SMILES),Mean urine volume (Rattus norvegicus [1]) [mL],Mean urine volume (Rattus norvegicus [2]) [mL],Mean urine volume (Rattus norvegicus [3]) [mL],Mean urine volume (Rattus norvegicus [4]) [mL],Mean urine volume (Rattus norvegicus [5]) [mL],Mean excretion of K+ (Rattus norvegicus [6]) [m equiv],Mean excretion of K+ (Rattus norvegicus [7]) [m equiv],Mean excretion of K+ (Rattus norvegicus [8]) [m equiv],Mean excretion of K+ (Rattus norvegicus [9]) [m equiv],Mean excretion of Na+ (Rattus norvegicus [10]) [m equiv],Mean excretion of Na+ (Rattus norvegicus [11]) [m equiv],Mean excretion of Na+ (Rattus norvegicus [12]) [m equiv],Mean excretion of Na+ (Rattus norvegicus [13]) [m equiv],Mean excretion of Na+ (Rattus norvegicus [14]) [m equiv],Mean excretion of Na+ (Rattus norvegicus [15]) [m equiv],Mean excretion of Cl- (Rattus norvegicus [16]) [m equiv],Mean excretion of Cl- (Rattus norvegicus [17]) [m equiv],Mean excretion of Cl- (Rattus norvegicus [18]) [m equiv],Mean excretion of Cl- (Rattus norvegicus [19]) [m equiv],Mean excretion of Cl- (Rattus norvegicus [20]) [m equiv],further results
CN(C)CCc1nnc2n1-c1ccc(Br)cc1C(c1ccccc1)=NC2,5.9,13,5.97,3.99,4.38,0.21,0.27,0.23,0.16,0.66,0.65,0.68,1.57,0.78,1,0.65,0.74,1.42,0.94,0.82,Mean excretion of Cl- (Rattus norvegicus [21]): 0.66 m equiv; Mean excretion of K+ (Rattus norvegicus [22]): 0.23 m equiv; Mean excretion of K+ (Rattus norvegicus [23]): 0.25 m equiv; T/C 1 [24]: 2.98; T/C 1.2 [25]: 7.84; Mean urine volume (Rattus norvegicus [26]): 8.44 mL
I.NCC(c1ccccc1)c1nnc2n1-c1ccc(Cl)cc1C(c1ccccc1)=NC2 (stereo not drawn),6.21,8.43,3.92,4.34,4.45,0.27,0.27,0.22,0.28,0.77,0.76,1.08,1.63,0.69,2.01,0.79,1.09,1.57,1.72,0.73,Mean excretion of Cl- (Rattus norvegicus [21]): 0.81 m equiv; Mean excretion of K+ (Rattus norvegicus [22]): 0.32 m equiv; Mean excretion of K+ (Rattus norvegicus [23]): 0.28 m equiv; T/C 1.2 [27]: 5.92; T/C 1 [28]: 2.53; Mean urine volume (Rattus norvegicus [26]): 10.47 mL
CN(C)CC(c1ccccc1)c1nnc2n1-c1ccccc1C(c1ccccc1)=NC2.Cl (stereo not drawn),,,,,,,,,,,,,,,,,,,,,T/C 1 [29]: 1.48
